rCAG RNA binder – r(CAG) repeat RNA binding; TO-PRO-1 dye displacement fluorescence; inhibition, % at 3 µM; 370,000 tested, 1.3% active;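 active = inhibition above the plate cutoff, the mean of all test compounds on that plate plus 3 SD, cut at about 35% in these data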;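 note: 0% = DMSO alone and 100% = 100 µM mitoxantrone as full dye displacement; higher means more dye released from RNA so lower well fluorescence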
LMPTP inh – LMPTP (human) inhibition; P24666; recombinant LMPTP-A, OMFP fluorogenic substrate, fluorescence intensity; inhibition, % at 20 µM; 360,000 tested, 0.22% active; AID 651560;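 active = compounds that cut the enzyme signal by at least half of the control window in the single-dose screen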;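 note: plate controls were DMSO wells with enzyme plus substrate for no effect and substrate without enzyme for full effect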
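Test system: LMPTP-A phosphatase enzyme; input: 0.625 nM LMPTP-A final; reagent: OMFP substrate, 400 µM final; compound dosing: 20 µM single dose, 3% DMSO; incubation: 50 min dark incubation at room temperature; measured by: endpoint fluorescence intensity from OMFP dephosphorylation; measure: % inhibition relative to no-enzyme and uninhibited control wells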
NadD inh – blocks S. aureus nicotinate mononucleotide adenylyltransferase; 360,000 tested, 0.78% active; purified NadD enzyme, colorimetric absorbance read-out; AID 602399; inhibition, % at 20 µM; in the data active = inhibition above about 26%
STEP inh – STEP (human) phosphatase inhibition. P54829. recombinant STEP, OMFP fluorogenic substrate, fluorescence. inhibition, % at 20 µM. 360,000 tested, 0.25% active. AID 588621;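 active = inhibition at 20 µM, scaled per plate between control wells, above about 37%, limit read from the data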;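 note: 0% = DMSO with enzyme and substrate and 100% = substrate only without enzyme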
Target sequence (P54829 whole entry, looked up): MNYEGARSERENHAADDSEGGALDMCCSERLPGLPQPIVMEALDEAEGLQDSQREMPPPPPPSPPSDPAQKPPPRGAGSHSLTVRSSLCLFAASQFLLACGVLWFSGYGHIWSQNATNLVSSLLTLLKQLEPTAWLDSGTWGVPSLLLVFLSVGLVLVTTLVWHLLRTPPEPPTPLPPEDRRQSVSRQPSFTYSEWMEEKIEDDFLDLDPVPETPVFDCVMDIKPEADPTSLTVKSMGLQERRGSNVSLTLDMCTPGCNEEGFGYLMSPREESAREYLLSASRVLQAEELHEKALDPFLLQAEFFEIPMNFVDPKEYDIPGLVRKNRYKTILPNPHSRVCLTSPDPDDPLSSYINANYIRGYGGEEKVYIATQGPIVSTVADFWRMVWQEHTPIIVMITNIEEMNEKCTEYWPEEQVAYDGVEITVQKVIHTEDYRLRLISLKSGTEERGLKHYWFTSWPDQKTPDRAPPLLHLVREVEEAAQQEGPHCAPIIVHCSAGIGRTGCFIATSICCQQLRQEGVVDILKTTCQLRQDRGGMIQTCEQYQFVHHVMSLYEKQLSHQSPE
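Measure: Control-normalized % inhibition with plate pattern correction | Test system: STEP phosphatase, cell-free reaction | Medium: pH 6.0 Bis-Tris with DTT and Tween 20 | Technique: Fluorescence, 480/540 nm | Times: Reaction 20 min, ambient temperature | Doses: Single compound dose of 20 µM, 1% DMSO final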
Scp-1 inhibitor – inhibitors of human Scp-1 phosphatase. inhibition, % at 20 µM. Recombinant Scp1, phosphopeptide, malachite green phosphate absorbance. 340,000 tested, 0.88% active. Q9GZU7;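 active = inhibition above about 50% at 20 µM, limit read from the data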;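 note: plate controls were DMSO wells with enzyme for no effect and wells lacking enzyme for full effect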
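System: SCP-1 catalytic domain; Reagent: Phospho 17-mer peptide substrate; Doses: one concentration, 20 µM, with 1.0% DMSO; Incubation: 45 min room-temperature reaction, 5 min colour, 30 min stabiliser; Signal: Phosphate-binding colour reagent, absorbance read at 630 nm.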
rCAG binder conf – r(CAG) RNA repeat binding, confirmation; shares compounds with rCAG RNA binder; TO-PRO-1 dye displacement fluorescence; inhibition, % at 3 µM; 4,300 tested, 70% active; AID 652065;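 active = inhibition above a per-plate cutoff, the mean inhibition of sample wells plus 3 SD, cut at about 35% in these data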;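 note: loss of TO-PRO-1 fluorescence as compound displaces dye from 1x1 AA loop RNA; 0% = DMSO only wells and 100% = 100 µM mitoxantrone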
DNA CAG counter – disrupts DNA CAG TO-PRO-1 complex, flagging rCAG hits | inhibition, % at 3 µM | shares compounds with rCAG RNA binder | 4,300 tested, 94% active | AID 652068 | d(CAG) DNA oligo TO-PRO-1 dye displacement, fluorescence;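 active = inhibition above its plate's cutoff, the mean test-well inhibition plus 3 SD, cut at about 4.8% in these data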;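 note: 0% = DNA dye mix with DMSO and 100% = 100 µM mitoxantrone; hits displace the dye from DNA and so lower well fluorescence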
* marks the source's active call; other numbers are inactive results. Compounds with a hit are over-represented: about 2.6% of the library has one in this group of screens.

`Cc1ccc(S(=O)(=O)Oc2ccc(/C=C(/NC(=O)c3ccccc3)C(=O)O)cc2)cc1` gave rCAG RNA binder 40*, LMPTP inh 0, NadD inh 1, STEP inh -1, Scp-1 inhibitor 9, rCAG binder conf 37* and DNA CAG counter 9.3*.
`CC(c1ccccc1)c1nnc(NC(=O)Nc2ccccc2)s1` (centres undefined) gave rCAG RNA binder 43*, LMPTP inh 1, NadD inh 1, STEP inh -1, Scp-1 inhibitor 0, rCAG binder conf 25 and DNA CAG counter 17*.
CC(=O)CC[C@@H]1CC[C@]2(CCCN(C(=O)C3CCCCC3)C2)O1 was read as rCAG RNA binder -1.
For CCCc1c(OCCCOc2ccc(OCC(=O)O)cc2)ccc(C(C)=O)c1O the results were rCAG RNA binder 61*, LMPTP inh 2, NadD inh 18, STEP inh 0, Scp-1 inhibitor -9, rCAG binder conf 51* and DNA CAG counter 16*.
Screening C=CCOC(=O)N1CCN(C(=O)c2ccc3c(c2)nc(C)n3C2CCCC2)CC1 returned rCAG RNA binder 0.
Screening COC(=O)CC1=NN(c2ccc(OC)cc2)C(=O)/C1=C\c1ccc(Cl)cc1 returned rCAG RNA binder 68*, LMPTP inh 2, NadD inh 21, STEP inh -2, Scp-1 inhibitor -4, rCAG binder conf 83* and DNA CAG counter 41*.
Cc1cc(C(=O)CN2c3cccc4cccc(c34)S2(=O)=O)c(C)n1C was read as rCAG RNA binder 38*, LMPTP inh 3, NadD inh 18, STEP inh -1, Scp-1 inhibitor -1, rCAG binder conf 12 and DNA CAG counter 8.6*.
`Cc1sc(NC(=O)C2CCCCC2C(=O)O)c(C(N)=O)c1-c1ccc(C(C)C)cc1` (centres undefined) gave rCAG RNA binder 37*, LMPTP inh 0, NadD inh 11, STEP inh -4, Scp-1 inhibitor -13, rCAG binder conf 54* and DNA CAG counter 16*.
CCOc1ccc(C2CC=C(C(=O)O)CN2S(=O)(=O)c2ccc(C)cc2)cc1 (centres undefined) was read as rCAG RNA binder 20.
COc1ccc(Cn2ccc3ccc(-c4ccc5ccn(C(=O)C6CCC6)c5c4)cc32)cc1 was read as rCAG RNA binder 17.
N#Cc1c(NC(=O)c2cccc(S(=O)(=O)Nc3ccc(C(=O)O)cc3)c2)sc2c1CCCC2 was read as rCAG RNA binder 61*, LMPTP inh 0, NadD inh 7, STEP inh 1, Scp-1 inhibitor -13, rCAG binder conf 46* and DNA CAG counter 17*.
`N#Cc1c(C(F)(F)F)cc(-c2ccco2)nc1SCc1ccccn1` gave rCAG RNA binder 37*, LMPTP inh 5, NadD inh 12, STEP inh -2, Scp-1 inhibitor -4, rCAG binder conf 19 and DNA CAG counter 5.3*.
For N#Cc1ccccc1NCCCN1CCC(C(O)(c2ccccc2)c2ccccc2)CC1 the results were rCAG RNA binder 2.
`CC(C)COc1ccc(-c2nn(-c3ccccc3)cc2/C=C2/SC(=S)N(CC(=O)O)C2=O)cc1` gave rCAG RNA binder 20, LMPTP inh 38, NadD inh 16, STEP inh 9 and Scp-1 inhibitor 11.
`CCOC(=O)c1c(C)[nH]c(C(=O)OCC(O)=C(C#N)c2nc3ccccc3[nH]2)c1C` gave rCAG RNA binder 42*, LMPTP inh 1, NadD inh 10, STEP inh -1, Scp-1 inhibitor -7, rCAG binder conf 31 and DNA CAG counter 14*.
`CCOc1cc(/C=C(/NC(C)=O)C(=O)O)cc(Cl)c1OCc1ccc(Br)cc1` gave rCAG RNA binder 43*, LMPTP inh 0, NadD inh -5, STEP inh -3, Scp-1 inhibitor -14, rCAG binder conf 33 and DNA CAG counter 6.7*.

Screening data (PubChem BioAssay)
